Experimental data: ChEMBL document CHEMBL4689842, “EUbOPEN Chemogenomics Library wave 1” (2021)

Tested on: U2OS
Assay: Multiplex assay against U2OS
Assay type: toxicity, cell-based
Conditions: human
Summary of the method: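 Imaging took place on a CQ1 microscope at 37°C and 5% CO2 once compound had been added to live cells stained at seeding with Hoechst33342, BioTracker Green Microtubule Cytoskeleton Dye, MitoTracker Red and Annexin V Alexa Fluor 680. CellPathfinder machine-learning gating classed cells as Hoechst high-intensity objects or normal cells, classed normal cells as having healthy, pyknosed or fragmented nuclei, and classed pyknosed cells as mitotic or apoptotic. Tubulin, mitochondrial-mass and membrane-permeability phenotypes are per cents of the healthy-nucleus cells.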

[1] = 12 h, 1 µM, compound concentration 1 uM, replicate 1
[2] = 12 h, 1 µM, compound concentration 1 uM, replicate 2
[3] = 12 h, 10 µM, compound concentration 10 uM, replicate 1
[4] = 12 h, 10 µM, compound concentration 10 uM, replicate 2
[5] = 24 h, 1 µM, compound concentration 1 uM, replicate 1
[6] = 24 h, 1 µM, compound concentration 1 uM, replicate 2
[7] = 24 h, 10 µM, compound concentration 10 uM, replicate 1
[8] = 24 h, 10 µM, compound concentration 10 uM, replicate 2
[9] = 48 h, 1 µM, compound concentration 1 uM, replicate 1
[10] = 48 h, 1 µM, compound concentration 1 uM, replicate 2
[11] = 48 h, 10 µM, compound concentration 10 uM, replicate 1
[12] = 48 h, 10 µM, compound concentration 10 uM, replicate 2

COc1ccc(-c2ccc3c(N4CCOCC4)nc(N4C[C@@H](C)O[C@@H](C)C4)nc3n2)cc1CO [Ku-0063794]
Population Apoptotic (%) [1]: 36%
Population Fragmented Nuclei (%) [1]: 7%
Population Healthy Nuclei (%) [1]: 87%
Population Hoechst High Intensity Objects (%) [1]: 0%
Population Membrane Permeable-Phenotype (%) [1]: 8%
Population Mitochondria Different-Phenotype (%) [1]: 19%
Population Mitotic Cells (%) [1]: 63%
Population Normal (%) [1]: 99%
Population Pyknosed Nuclei (%) [1]: 5%
Population Tubulin-Different-Phenotype (%) [1]: 22%
Total Cell Count [1]: 158
Population Apoptotic (%) [2]: 62%
Population Fragmented Nuclei (%) [2]: 11%
Population Healthy Nuclei (%) [2]: 83%
Population Hoechst High Intensity Objects (%) [2]: 7%
Population Membrane Permeable-Phenotype (%) [2]: 4%
Population Mitochondria Different-Phenotype (%) [2]: 20%
Population Mitotic Cells (%) [2]: 37%
Population Normal (%) [2]: 92%
Population Tubulin-Different-Phenotype (%) [2]: 30%
Total Cell Count [2]: 91
Population Apoptotic (%) [3]: 69%
Population Fragmented Nuclei (%) [3]: 34%
Population Healthy Nuclei (%) [3]: 61%
Population Hoechst High Intensity Objects (%) [3]: 31%
Population Membrane Permeable-Phenotype (%) [3]: 20%
Population Mitochondria Different-Phenotype (%) [3]: 6%
Population Mitotic Cells (%) [3]: 30%
Population Normal (%) [3]: 68%
Population Pyknosed Nuclei (%) [3]: 4%
Population Tubulin-Different-Phenotype (%) [3]: 11%
Total Cell Count [3]: 221
Population Apoptotic (%) [4]: 33%
Population Fragmented Nuclei (%) [4]: 37%
Population Healthy Nuclei (%) [4]: 57%
Population Hoechst High Intensity Objects (%) [4]: 37%
Population Membrane Permeable-Phenotype (%) [4]: 8%
Population Mitochondria Different-Phenotype (%) [4]: 11%
Population Mitotic Cells (%) [4]: 66%
Population Normal (%) [4]: 62%
Total Cell Count [4]: 164
Population Apoptotic (%) [5]: 46%
Population Fragmented Nuclei (%) [5]: 7%
Population Healthy Nuclei (%) [5]: 88%
Population Hoechst High Intensity Objects (%) [5]: 0%
Population Membrane Permeable-Phenotype (%) [5]: 6%
Population Mitochondria Different-Phenotype (%) [5]: 19%
Population Mitotic Cells (%) [5]: 53%
Population Normal (%) [5]: 99%
Population Pyknosed Nuclei (%) [5]: 4%
Population Tubulin-Different-Phenotype (%) [5]: 22%
Total Cell Count [5]: 173
Population Apoptotic (%) [6]: 16%
Population Fragmented Nuclei (%) [6]: 10%
Population Healthy Nuclei (%) [6]: 86%
Population Hoechst High Intensity Objects (%) [6]: 7%
Population Membrane Permeable-Phenotype (%) [6]: 7%
Population Mitochondria Different-Phenotype (%) [6]: 34%
Population Mitotic Cells (%) [6]: 83%
Population Normal (%) [6]: 92%
Population Pyknosed Nuclei (%) [6]: 3%
Population Tubulin-Different-Phenotype (%) [6]: 31%
Total Cell Count [6]: 93
Population Apoptotic (%) [7]: 60%
Population Fragmented Nuclei (%) [7]: 31%
Population Healthy Nuclei (%) [7]: 63%
Population Hoechst High Intensity Objects (%) [7]: 35%
Population Membrane Permeable-Phenotype (%) [7]: 15%
Population Mitochondria Different-Phenotype (%) [7]: 4%
Population Mitotic Cells (%) [7]: 40%
Population Normal (%) [7]: 64%
Population Pyknosed Nuclei (%) [7]: 4%
Population Tubulin-Different-Phenotype (%) [7]: 9%
Total Cell Count [7]: 298
Population Apoptotic (%) [8]: 31%
Population Fragmented Nuclei (%) [8]: 39%
Population Healthy Nuclei (%) [8]: 53%
Population Hoechst High Intensity Objects (%) [8]: 38%
Population Membrane Permeable-Phenotype (%) [8]: 7%
Population Mitochondria Different-Phenotype (%) [8]: 9%
Population Mitotic Cells (%) [8]: 68%
Population Normal (%) [8]: 61%
Population Pyknosed Nuclei (%) [8]: 6%
Population Tubulin-Different-Phenotype (%) [8]: 7%
Total Cell Count [8]: 197

Cc1cn(-c2cc(NC(=O)c3ccc(C)c(Nc4nccc(-c5cccnc5)n4)c3)cc(C(F)(F)F)c2)cn1 [NILOTINIB]
Population Apoptotic (%) [1]: 46%
Population Fragmented Nuclei (%) [1]: 14%
Population Healthy Nuclei (%) [1]: 69%
Population Hoechst High Intensity Objects (%) [1]: 8%
Population Membrane Permeable-Phenotype (%) [1]: 10%
Population Mitochondria Different-Phenotype (%) [1]: 77%
Population Mitotic Cells (%) [1]: 53%
Population Normal (%) [1]: 91%
Population Pyknosed Nuclei (%) [1]: 16%
Population Tubulin-Different-Phenotype (%) [1]: 94%
Total Cell Count [1]: 134
Population Apoptotic (%) [2]: 25%
Population Fragmented Nuclei (%) [2]: 1%
Population Healthy Nuclei (%) [2]: 86%
Population Membrane Permeable-Phenotype (%) [2]: 1%
Population Mitochondria Different-Phenotype (%) [2]: 18%
Population Mitotic Cells (%) [2]: 75%
Population Pyknosed Nuclei (%) [2]: 11%
Population Tubulin-Different-Phenotype (%) [2]: 10%
Total Cell Count [2]: 66
Population Apoptotic (%) [3]: 86%
Population Fragmented Nuclei (%) [3]: 45%
Population Healthy Nuclei (%) [3]: 20%
Population Hoechst High Intensity Objects (%) [3]: 49%
Population Membrane Permeable-Phenotype (%) [3]: 30%
Population Mitochondria Different-Phenotype (%) [3]: 89%
Population Mitotic Cells (%) [3]: 13%
Population Normal (%) [3]: 50%
Population Pyknosed Nuclei (%) [3]: 33%
Population Tubulin-Different-Phenotype (%) [3]: 93%
Total Cell Count [3]: 185
Population Apoptotic (%) [4]: 33%
Population Fragmented Nuclei (%) [4]: 18%
Population Healthy Nuclei (%) [4]: 72%
Population Hoechst High Intensity Objects (%) [4]: 7%
Population Membrane Permeable-Phenotype (%) [4]: 4%
Population Mitochondria Different-Phenotype (%) [4]: 61%
Population Mitotic Cells (%) [4]: 66%
Population Normal (%) [4]: 92%
Population Pyknosed Nuclei (%) [4]: 9%
Population Tubulin-Different-Phenotype (%) [4]: 63%
Total Cell Count [4]: 73
Population Apoptotic (%) [5]: 55%
Population Fragmented Nuclei (%) [5]: 12%
Population Healthy Nuclei (%) [5]: 66%
Population Hoechst High Intensity Objects (%) [5]: 6%
Population Membrane Permeable-Phenotype (%) [5]: 14%
Population Mitochondria Different-Phenotype (%) [5]: 73%
Population Mitotic Cells (%) [5]: 44%
Population Normal (%) [5]: 93%
Population Pyknosed Nuclei (%) [5]: 20%
Population Tubulin-Different-Phenotype (%) [5]: 92%
Total Cell Count [5]: 135
Population Apoptotic (%) [6]: 40%
Population Fragmented Nuclei (%) [6]: 14%
Population Healthy Nuclei (%) [6]: 79%
Population Hoechst High Intensity Objects (%) [6]: 5%
Population Membrane Permeable-Phenotype (%) [6]: 2%
Population Mitochondria Different-Phenotype (%) [6]: 20%
Population Mitotic Cells (%) [6]: 60%
Population Normal (%) [6]: 94%
Population Pyknosed Nuclei (%) [6]: 5%
Population Tubulin-Different-Phenotype (%) [6]: 12%
Total Cell Count [6]: 67
Population Apoptotic (%) [7]: 85%
Population Fragmented Nuclei (%) [7]: 60%
Population Healthy Nuclei (%) [7]: 16%
Population Hoechst High Intensity Objects (%) [7]: 60%
Population Membrane Permeable-Phenotype (%) [7]: 29%
Population Mitochondria Different-Phenotype (%) [7]: 71%
Population Mitotic Cells (%) [7]: 14%
Population Normal (%) [7]: 39%
Population Pyknosed Nuclei (%) [7]: 23%
Population Tubulin-Different-Phenotype (%) [7]: 78%
Total Cell Count [7]: 184
Population Apoptotic (%) [8]: 0%
Population Fragmented Nuclei (%) [8]: 12%
Population Healthy Nuclei (%) [8]: 83%
Population Hoechst High Intensity Objects (%) [8]: 2%
Population Membrane Permeable-Phenotype (%) [8]: 1%
Population Mitochondria Different-Phenotype (%) [8]: 42%
Population Mitotic Cells (%) [8]: 100%
Population Normal (%) [8]: 97%
Population Pyknosed Nuclei (%) [8]: 4%
Population Tubulin-Different-Phenotype (%) [8]: 30%
Total Cell Count [8]: 93
Population Apoptotic (%) [9]: 65%
Population Fragmented Nuclei (%) [9]: 14%
Population Healthy Nuclei (%) [9]: 67%
Population Hoechst High Intensity Objects (%) [9]: 3%
Population Membrane Permeable-Phenotype (%) [9]: 16%
Population Mitochondria Different-Phenotype (%) [9]: 54%
Population Mitotic Cells (%) [9]: 34%
Population Normal (%) [9]: 96%
Population Pyknosed Nuclei (%) [9]: 17%
Population Tubulin-Different-Phenotype (%) [9]: 80%
Total Cell Count [9]: 127
Population Apoptotic (%) [10]: 25%
Population Fragmented Nuclei (%) [10]: 4%
Population Healthy Nuclei (%) [10]: 92%
Population Hoechst High Intensity Objects (%) [10]: 5%
Population Membrane Permeable-Phenotype (%) [10]: 6%
Population Mitochondria Different-Phenotype (%) [10]: 18%
Population Mitotic Cells (%) [10]: 75%
Population Normal (%) [10]: 94%
Population Pyknosed Nuclei (%) [10]: 3%
Population Tubulin-Different-Phenotype (%) [10]: 24%
Total Cell Count [10]: 64
Population Apoptotic (%) [11]: 85%
Population Fragmented Nuclei (%) [11]: 69%
Population Healthy Nuclei (%) [11]: 10%
Population Hoechst High Intensity Objects (%) [11]: 61%
Population Membrane Permeable-Phenotype (%) [11]: 24%
Population Mitochondria Different-Phenotype (%) [11]: 33%
Population Mitotic Cells (%) [11]: 15%
Population Normal (%) [11]: 38%
Population Pyknosed Nuclei (%) [11]: 19%
Population Tubulin-Different-Phenotype (%) [11]: 40%
Total Cell Count [11]: 245
Population Apoptotic (%) [12]: 11%
Population Fragmented Nuclei (%) [12]: 15%
Population Healthy Nuclei (%) [12]: 75%
Population Hoechst High Intensity Objects (%) [12]: 4%
Population Membrane Permeable-Phenotype (%) [12]: 8%
Population Mitochondria Different-Phenotype (%) [12]: 20%
Population Mitotic Cells (%) [12]: 88%
Population Normal (%) [12]: 95%
Population Pyknosed Nuclei (%) [12]: 9%
Population Tubulin-Different-Phenotype (%) [12]: 25%
Total Cell Count [12]: 132
